Laboratory results: ChEMBL document CHEMBL2176912, “Diphenyl purine derivatives as peripherally selective cannabinoid receptor 1 antagonists” (J Med Chem, 2012)

Legend:
Cannabinoid receptor 1 [1] = target: T1, Cannabinoid receptor 1 (Homo sapiens, UniProt P21554); test: Antagonist activity at human CB1 receptor transfected in CHO-K1 cells co-expressing Galphaq16 assessed as intracellular calcium mobilization using Calcein-4 AM by fluorescence assay; format: functional, cell-based
In short: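 CHO-K1 cells engineered to coexpress human CB1 and Gαq16. Calcium flux read with fluorescent dye Calcein-4 AM on a plate reader. Antagonism measured as rightward shift of the CP55940 concentration–response curve. Ke = [ligand]/(DR−1), where DR is the ratio of CP55940 EC50 with and without test agent. Values are averages of 3–6 measurements.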

Cannabinoid receptor 1 [2] = target: T1, Cannabinoid receptor 1; test: Displacement of [3H]CP55940 from human CB1 receptor expressed in CHO-K1 cells; format: cell-based
Cannabinoid receptor 2 = Cannabinoid receptor 2 (Homo sapiens, UniProt P34972); test: Displacement of [3H]CP55940 from human CB2 receptor expressed in CHO-K1 cells; format: cell-based
CHO-K1 = test: Selectivity ratio of Ki for human CB2 receptor expressed in CHO-K1 cells to Ki for human CB1 receptor expressed in CHO-K1 cells
Plasma = test: Metabolic stability in human plasma assessed as compound remaining after 60 mins; format: ADME, cell-free; conditions: 1 h
In short: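 Pooled mixed-gender human plasma, 1 mL per sample at 37 °C. Compound at 10 μM final, sampled at 0, 30 and 60 min after 5 min preincubation. Reaction stopped with acetonitrile, LC-MS/MS quantitation; percent remaining at 60 min.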

Liver = test: Metabolic stability in human liver S9 fraction assessed as compound remaining after 120 mins; format: ADME, subcellular; conditions: s9, 2 h
In short: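 Pooled mixed-gender human hepatic S9 at 1 mg/mL. Compound at 10 μM final in 50 mM potassium phosphate pH 7.4 with 3 mM MgCl2 and NADPH regeneration (NADP 1 mM, glucose-6-phosphate 5 mM, G6PDH 1 unit/mL). Triplicates incubated 0, 15, 30, 60, 120 min, stopped with 3 vol acetonitrile, LC-MS/MS against matrix standard curves; percent remaining at 120 min.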

MDCK = test: Permeability from apical to basolateral side in dog MDCK cells expressing MDR-1 gene; format: ADME, cell-based, Canis lupus familiaris
In short: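 MDCK-mdr1 cells grown on Transwell-type filters for 4 days to confluence in DMEM/F12 with 10% FBS and antibiotics. Compound applied apically at 10 μM in HBSS with 25 mM D-glucose, HEPES-buffered to pH 7.4. Incubated 1 h at 37 °C; apical and basal samples quantified by LC-MS/MS (MRM). Averages of 2–3 measurements.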

Nucleic Acid [3] = test: Ratio of drug uptake in brain to plasma of Sprague-Dawley rat brain at 10 mg/kg, po after 120 mins; format: ADME, organism-based; set-up: dose 10 mg/kg, route oral; conditions: 2 h
In short: (§1)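 Male Sprague–Dawley rats, 8 weeks old, dosed orally at 10 mg/kg in food-grade corn oil; 3–4 animals per time point. Plasma and unperfused brain collected post dose. Brain homogenized in 50:50 ethanol/water; plasma and homogenate extracted with acetonitrile and centrifuged. Analysed by LC-MS/MS against standards prepared in blank matrix. Ratio taken from brain and plasma concentrations.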

[4] = Plasma concentration in Sprague-Dawley rat at 10 mg/kg, po after 60 mins; format: ADME, organism-based; set-up: dose 10 mg/kg, route oral
In short: (§2)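 Male Sprague–Dawley rats, 8 weeks old, given 10 mg/kg orally in food-grade corn oil. Three to four animals per time point. Plasma and unperfused brain collected at 0.5–8 h. Brain homogenized in 50:50 ethanol/water. Samples protein-precipitated with acetonitrile and analysed by LC-MS/MS on a C18 column against standards in blank matrix.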

[5] = Plasma concentration in Sprague-Dawley rat at 10 mg/kg, po after 240 mins; format: ADME, organism-based; set-up: dose 10 mg/kg, route oral; in short: as §2
Nucleic Acid [6] = test: Ratio of drug uptake in brain to plasma of Sprague-Dawley rat brain at 10 mg/kg, po after 60 mins; format: ADME, organism-based; set-up: dose 10 mg/kg, route oral; conditions: 1 h; in short: as §1
Nucleic Acid [7] = test: Ratio of drug uptake in brain to plasma of Sprague-Dawley rat brain at 10 mg/kg, po after 240 mins; format: ADME, organism-based; set-up: dose 10 mg/kg, route oral; conditions: 4 h; in short: as §1
[8] = Drug uptake in Sprague-Dawley rat brain at 10 mg/kg, po after 480 mins; format: ADME, organism-based; set-up: dose 10 mg/kg, route oral; conditions: read-out: Drug uptake; in short: as §2
[9] = Drug uptake in Sprague-Dawley rat brain at 10 mg/kg, po after 30 mins; format: ADME, organism-based; set-up: dose 10 mg/kg, route oral; conditions: read-out: Drug uptake; in short: as §2
[10] = Drug uptake in Sprague-Dawley rat brain at 10 mg/kg, po after 120 mins; format: ADME, organism-based; set-up: dose 10 mg/kg, route oral; conditions: read-out: Drug uptake; in short: as §2
[11] = Drug uptake in Sprague-Dawley rat brain at 10 mg/kg, po after 60 mins; format: ADME, organism-based; set-up: dose 10 mg/kg, route oral; conditions: read-out: Drug uptake; in short: as §2
[12] = Drug uptake in Sprague-Dawley rat brain at 10 mg/kg, po after 240 mins; format: ADME, organism-based; set-up: dose 10 mg/kg, route oral; conditions: read-out: Drug uptake; in short: as §2
[13] = Plasma concentration in Sprague-Dawley rat at 10 mg/kg, po after 30 mins; format: ADME, organism-based; set-up: dose 10 mg/kg, route oral; in short: as §2
[14] = Plasma concentration in Sprague-Dawley rat at 10 mg/kg, po after 120 mins; format: ADME, organism-based; set-up: dose 10 mg/kg, route oral; in short: as §2
Nucleic Acid [15] = test: Ratio of drug uptake in brain to plasma of Sprague-Dawley rat brain at 10 mg/kg, po after 30 mins; format: ADME, organism-based; set-up: dose 10 mg/kg, route oral; conditions: 0.5 h; in short: as §1
Nucleic Acid [16] = test: Ratio of drug uptake in brain to plasma of Sprague-Dawley rat brain at 10 mg/kg, po after 480 mins; format: ADME, organism-based; set-up: dose 10 mg/kg, route oral; conditions: 8 h; in short: as §1

Sequence of Cannabinoid receptor 2 (P34972 whole entry): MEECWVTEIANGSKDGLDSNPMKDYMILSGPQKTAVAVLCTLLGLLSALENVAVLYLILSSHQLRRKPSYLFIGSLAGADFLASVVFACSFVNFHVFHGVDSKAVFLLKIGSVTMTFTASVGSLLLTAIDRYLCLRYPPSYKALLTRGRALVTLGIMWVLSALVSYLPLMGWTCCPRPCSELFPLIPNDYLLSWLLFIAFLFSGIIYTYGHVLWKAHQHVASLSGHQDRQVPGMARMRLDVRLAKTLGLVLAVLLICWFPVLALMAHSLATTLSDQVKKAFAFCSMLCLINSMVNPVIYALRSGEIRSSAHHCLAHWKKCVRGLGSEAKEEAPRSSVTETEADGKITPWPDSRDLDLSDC
T1 sequence (P21554 whole entry): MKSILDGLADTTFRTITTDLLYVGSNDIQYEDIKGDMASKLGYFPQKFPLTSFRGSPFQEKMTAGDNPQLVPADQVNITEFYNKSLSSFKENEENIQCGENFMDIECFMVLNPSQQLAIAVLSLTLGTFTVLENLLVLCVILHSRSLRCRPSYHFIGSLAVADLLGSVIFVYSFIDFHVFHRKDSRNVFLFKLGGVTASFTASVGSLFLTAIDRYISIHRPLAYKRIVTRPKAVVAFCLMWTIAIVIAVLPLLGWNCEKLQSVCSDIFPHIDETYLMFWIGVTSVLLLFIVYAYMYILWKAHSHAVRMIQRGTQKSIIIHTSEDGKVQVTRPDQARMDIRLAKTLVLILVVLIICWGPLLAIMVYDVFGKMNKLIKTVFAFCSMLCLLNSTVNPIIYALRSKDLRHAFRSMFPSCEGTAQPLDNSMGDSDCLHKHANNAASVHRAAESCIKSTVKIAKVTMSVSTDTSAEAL

SMILES	Ke (Cannabinoid receptor 1 [1]) [nM]	Ki (Cannabinoid receptor 1 [2]) [nM]	Ki (Cannabinoid receptor 2) [nM]	Ratio Ki (CHO-K1)	further results
CCCNC(=O)NC1(c2ccccc2)CCN(c2ncnc3c2nc(-c2ccccc2Cl)n3-c2ccc(Cl)cc2)CC1	99	220	7780	35	
CC(C)(C)NC(=O)NC1(c2ccccc2)CCN(c2ncnc3c2nc(-c2ccccc2Cl)n3-c2ccc(Cl)cc2)CC1		25.5	20000	784	Stability (Plasma): > 90%; Stability (Liver): 43%; permeability (MDCK): < 1%
O=S(=O)(NC1CCN(c2ncnc3c2nc(-c2ccccc2Cl)n3-c2ccc(Cl)cc2)CC1)c1ccccc1	0.3	1.2	5860	4890	
CCCCNC(=O)N1CCC(Nc2ncnc3c2nc(-c2ccccc2Cl)n3-c2ccc(Cl)cc2)CC1	71	3340	> 20000		
CC(=O)N1CCC[C@H](Nc2ncnc3c2nc(-c2ccccc2Cl)n3-c2ccc(Cl)cc2)C1	4450				
CC(C)(C)OC(=O)NC1CCN(c2ncnc3c2nc(-c2ccccc2Cl)n3-c2ccc(Cl)cc2)CC1	11	1.5	1710	1140	
O=C(NC1CCN(c2ncnc3c2nc(-c2ccccc2Cl)n3-c2ccc(Cl)cc2)CC1)C(F)(F)F	3.2				
O=C(NC1CCN(c2ncnc3c2nc(-c2ccccc2Cl)n3-c2ccc(Cl)cc2)CC1)c1ccccc1	0.7				
CCNC(=O)N1CCC[C@H](Nc2ncnc3c2nc(-c2ccccc2Cl)n3-c2ccc(Cl)cc2)C1	1150				
CC(=O)N1CCC[C@@H](Nc2ncnc3c2nc(-c2ccccc2Cl)n3-c2ccc(Cl)cc2)C1	920				
CC(C)(C)OC(=O)NC1(c2ccccc2)CCN(c2ncnc3c2nc(-c2ccccc2Cl)n3-c2ccc(Cl)cc2)CC1		7.1	13900	1960	permeability (MDCK): < 1%
CCNC1(C(N)=O)CCN(c2ncnc3c2nc(-c2ccccc2Cl)n3-c2ccc(Cl)cc2)CC1 [OTENABANT]					permeability (MDCK): 40%
CS(=O)(=O)N1CCC[C@@H](Nc2ncnc3c2nc(-c2ccccc2Cl)n3-c2ccc(Cl)cc2)C1	346				
CCCNC(=O)NC1CCN(c2ncnc3c2nc(-c2ccccc2Cl)n3-c2ccc(Cl)cc2)CC1		28	153	5	
CC(C)NC(=O)NC1CCN(c2ncnc3c2nc(-c2ccccc2Cl)n3-c2ccc(Cl)cc2)CC1		14	2450	175	
CCNC(=O)NC1(c2ccccc2)CCN(c2ncnc3c2nc(-c2ccccc2Cl)n3-c2ccc(Cl)cc2)CC1		195	4640	24	
CS(=O)(=O)NC1(c2ccccc2)CCN(c2ncnc3c2nc(-c2ccccc2Cl)n3-c2ccc(Cl)cc2)CC1	2.9			153	BPR (Nucleic Acid [3]): 0.1; concentration at 1 h [4]: 767 ng/mL; Stability (Plasma): > 90%; concentration at 4 h [5]: 1650 ng/mL; BPR (Nucleic Acid [6]): 0.08; BPR (Nucleic Acid [7]): 0.11; concentration at 8 h [8]: 89 ng/mL; concentration at 0.5 h [9]: 38 ng/mL; concentration at 2 h [10]: 122 ng/mL; concentration at 1 h [11]: 58 ng/mL; concentration at 4 h [12]: 184 ng/mL; concentration at 0.5 h [13]: 752 ng/mL; Stability (Liver): > 90%; concentration at 2 h [14]: 1190 ng/mL; permeability (MDCK): < 1%; BPR (Nucleic Acid [15]): 0.05; BPR (Nucleic Acid [16]): 0.1
CC(C)(C)OC(=O)N1CCC(Nc2ncnc3c2nc(-c2ccccc2Cl)n3-c2ccc(Cl)cc2)CC1	92	24	14000	568	
NC1(c2ccccc2)CCN(c2ncnc3c2nc(-c2ccccc2Cl)n3-c2ccc(Cl)cc2)CC1		11	1660	151	permeability (MDCK): < 1%
CS(=O)(=O)N1CCC[C@H](Nc2ncnc3c2nc(-c2ccccc2Cl)n3-c2ccc(Cl)cc2)C1	6040				
CCNC(=O)N1CCC[C@@H](Nc2ncnc3c2nc(-c2ccccc2Cl)n3-c2ccc(Cl)cc2)C1	1500				
NC(=O)C1(c2ccccc2)CCN(c2ncnc3c2nc(-c2ccccc2Cl)n3-c2ccc(Cl)cc2)CC1	9	1.79	5510	3080	Stability (Plasma): > 90%; Stability (Liver): > 90%; permeability (MDCK): 6%
CCCCNC(=O)NC1CCN(c2ncnc3c2nc(-c2ccccc2Cl)n3-c2ccc(Cl)cc2)CC1		25	1550	62	
Cc1c(C(=O)N2CCC(C(N)=O)(c3ccccc3)CC2)nn(-c2ccc(Cl)cc2Cl)c1-c1ccc(Cl)cc1	0.45			1600	permeability (MDCK): 8%
CC(C)NC(=O)NC1(c2ccccc2)CCN(c2ncnc3c2nc(-c2ccccc2Cl)n3-c2ccc(Cl)cc2)CC1	46	337	8950	27	
CCCCNC(=O)NC1(c2ccccc2)CCN(c2ncnc3c2nc(-c2ccccc2Cl)n3-c2ccc(Cl)cc2)CC1		269	> 20000		
CS(=O)(=O)NC1CCN(c2ncnc3c2nc(-c2ccccc2Cl)n3-c2ccc(Cl)cc2)CC1		29	1070	37	
